# S1P4 antag: human S1P4 receptor antagonism. S1P4-expressing cells, antagonist mode, reporter read-out. inhibition, % at 4.98 µM. AID 1510. O95977. 220,000 tested, 0.26% active; in the data active = inhibition above about 29%;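 note: 0% = wells stimulated with agonist and 100% = vehicle wells without agonist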
# Target sequence (O95977 whole entry, looked up): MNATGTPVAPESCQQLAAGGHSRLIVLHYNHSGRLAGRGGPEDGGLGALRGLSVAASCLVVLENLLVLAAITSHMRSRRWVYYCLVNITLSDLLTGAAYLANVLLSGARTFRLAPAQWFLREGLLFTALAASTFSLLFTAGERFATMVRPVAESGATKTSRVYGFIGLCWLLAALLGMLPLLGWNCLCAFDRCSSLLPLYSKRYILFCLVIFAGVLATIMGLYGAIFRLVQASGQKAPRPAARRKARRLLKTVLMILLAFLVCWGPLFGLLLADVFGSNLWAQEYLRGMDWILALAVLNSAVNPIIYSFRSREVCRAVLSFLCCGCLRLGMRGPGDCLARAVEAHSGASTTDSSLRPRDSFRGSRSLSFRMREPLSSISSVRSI
# Lmaj promast: inhibitors of Leishmania major promastigote growth. inhibition, % at 10 µM. 200,000 tested, 9% active. Leishmania major promastigotes, resazurin fluorescence viability; in the data active = inhibition above about 50%;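 note: promastigotes grown with compound for 44 hours at 28 °C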
# S1P3 antag: antagonists of human S1P3 receptor | inhibition, % at 4.98 µM | CHO S1P3 NFAT-BLA reporter, FRET fluorescence, antagonist mode | 170,000 tested, 0.27% active | AID 485 | Q99500;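 active = inhibition above the plate cutoff, the mean inhibition of test wells on that plate plus 3 SD, cut at about 28% in these data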;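 note: cells challenged with S1P at its EC80 of 0.8 µM; blue over green emission ratio from cleaved BLA substrate after 4 h stimulation; 0% = S1P-stimulated wells and 100% = unstimulated DMSO-only wells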
# S1P4 ag: agonists of human S1P4 receptor; O95977; 220,000 tested, 0.35% active; S1P4-expressing cell line, agonist reporter assay; activation, % at 4.98 µM; in the data active = activation above about 11%;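 note: 0% = DMSO vehicle and 100% = reference agonist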
# Mdm2 ligase inh: blocks human Mdm2 ubiquitin ligase activity | 210,000 tested, 0.11% active | cell-based MDM2 ubiquitination luciferase reporter, 2 h; 0 = plate control, 100 = twice control, blank-subtracted | Q00987 | signal enhancement, % at 5 µM | AID 1230;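 active = signal enhancement of 30% or more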;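 note: luminescence tracks abundance of the self-degrading MDM2-luciferase fusion protein; higher signal means inhibition of MDM2 E3 ligase activity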
#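 System: stable MDM2–luciferase fusion reporter cells / Input: 2000 cells seeded into each well / Schedule: 4 h settle plus 2 h compound, 37 °C / Compound: single-point 5 µM / Buffer or medium: cells held in DMEM / Benchmarks: control and blank well means / Evaluation: percent signal gain over controls, blank-subtracted / Measured by: luciferase luminescence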
# * marks the source's active call; other numbers are inactive results; . = no result shown. Shown is part of a subset that was picked to be rich in hits.
SMILES,S1P4 antag,Lmaj promast,S1P3 antag,S1P4 ag,Mdm2 ligase inh
COc1ccccc1CNC(=O)Nc1cccs1,-27.7,-2.7,.,-0.5,-0.5
COc1ccc(S(=O)(=O)N2CCCC(C(=O)Nc3cccc(C(C)=O)c3)C2)cc1 (stereo unspecified),-26.7,57.5*,-11.5,0.1,-6.4
CCN1CCN(C(=O)CCCn2c(C)c3cnn(-c4ccccc4)c(=O)c3c2C)CC1,-2.6,69.4*,.,1.3,-5.6
CCOc1ccc(CC(=O)Nc2nccs2)cc1OCC,-4.1,-1.9,-20.8,0.1,-3.3
COc1cc(/C=C(\C#N)C(N)=O)ccc1OS(=O)(=O)c1ccc(C)cc1,-3.0,0.6,-9.8,-0.1,-9.2
COc1ccc(C2CC(C(F)(F)F)n3nc(C(=O)Nc4c(C)n(C)n(-c5ccccc5)c4=O)c(Cl)c3N2)cc1 (stereo unspecified),-29.6,69.0*,-1.8,2.3,3.4
CCN(CC)S(=O)(=O)c1ccc(NC(=O)C2CCCN(C(=O)c3ccc(Cl)cc3)C2)cc1 (stereo unspecified),-24.0,97.0*,-10.2,2.0,-2.4
CN(CC(=O)N1CCCc2c1c(=O)oc1ccc(O)cc21)Cc1ccccc1,6.4,-5.8,9.6,2.0,1.2
COc1ccc(S(=O)(=O)N2CCCCC2)cc1NC(=O)c1ccc([N+](=O)[O-])o1,-4.9,90.3*,-16.9,-1.0,-12.7
OC(CNCc1ccccc1)Cn1ccc2ccccc21 (stereo unspecified),-26.3,96.4*,1.8,0.9,-7.9
Fc1cccc2sc(Nc3nc4cc5c(cc4s3)OCO5)nc12,-5.0,60.1*,8.4,-0.1,-4.8
Cc1cc(C)cc(-n2nnnc2SCC(=O)Nc2nc(-c3ccc(F)cc3)cs2)c1,-4.7,2.1,.,-0.3,5.8
COc1ccc(-c2cc(=O)[nH][nH]2)cc1,-1.1,75.7*,.,6.4,-1.2
Clc1ccc(CSC2=NCCCN2)cc1Cl,-6.6,91.5*,3.3,-0.7,-12.8
CCOC(=O)c1ccc(NC(=O)CN2CCN(c3ccccc3)CC2)cc1,1.9,92.4*,-3.6,3.7,-7.4
CCOc1ccc(CN2CCN(CCCn3cccn3)CC2CCO)cc1 (stereo unspecified),-12.4,92.4*,-23.2,-2.2,-16.2
Cc1ccccc1NC(=O)CSc1ccc(-c2ccco2)nn1,-6.3,-1.2,-1.4,0.7,-13.3
CN(C)S(=O)(=O)c1ccc(NC(=O)CN2CCN(C(c3ccccc3)c3ccccc3)CC2)cc1,-10.1,10.9,.,-0.2,14.3
CCCCC(CC)CNC(=O)Cn1c(=S)[nH]c2ncccc2c1=O (stereo unspecified),-14.5,-7.2,-18.8,2.3,-1.5
S=C(Nc1ccccc1)N1CCN(C2CCCCC2)CC1,-7.2,88.3*,.,0.9,-7.2
COc1ccc(C(=O)CSc2nnc(CN3CCCCC3)n2-c2ccc(F)cc2)cc1OC,-15.3,90.1*,2.9,-0.2,-11.5
COc1ccc(C2C(C#N)=C3NC(=O)c4c(sc5c4CCCCC5)N3C3=C2C(=O)CC(C)(C)C3)cc1 (stereo unspecified),9.0,88.1*,.,-1.5,15.5
O=C(N/N=C/c1ccccc1OC(=O)c1ccc2c(c1)OCO2)c1cccc(F)c1,-14.6,-5.0,-2.4,1.0,8.4
CCN(CC)S(=O)(=O)c1ccc(/C=C/C(=O)OCC(=O)N(C)C)cc1,-3.4,5.3,-21.4,2.9,-3.8
Cc1ccc2nc(NC(=O)CCCC(=O)O)sc2c1,6.8,-4.4,8.4,1.1,-21.0
SMILES,S1P4 antag,Lmaj promast,S1P3 antag,S1P4 ag,Mdm2 ligase inh
CCn1c2ccccc2c2cc(NC(=O)CSc3nnc(-c4cccc(F)c4)o3)ccc21,-2.9,4.2,.,-5.9,4.3
O=C(COc1ccc(-c2ccccc2)cc1)N/N=C/c1cc(O)ccc1Br,-5.4,70.1*,-4.3,-1.1,-14.0
CC(C)Cn1c(SCc2nc3ccccc3c(=O)[nH]2)nc2ccccc2c1=O,0.3,7.2,.,1.6,-9.4
Cc1ccc(C2C3=C(CC(C)(C)CC3=O)N=C3c4ccccc4C(=O)C32)cc1 (stereo unspecified),-11.0,99.3*,-0.2,-1.8,-4.7
Cc1c(Cl)cccc1NC(=S)N1CCN(Cc2ccccc2)CC1,0.1,9.5,.,2.4,-21.5
CC(=O)NC1C(=O)N=C(SC(C)C(=O)Nc2cccc(Cl)c2)NC1=O (stereo unspecified),-8.2,63.4*,-5.1,1.9,-1.6
CCOc1cc(/C=C2\CCC/C(=C\c3cc(Cl)c(O)c(OCC)c3)C2=O)cc(Cl)c1O,7.0,93.0*,.,2.2,-16.4
O=C(CCC1CCCN(C(=O)c2ccc3c(c2)OCO3)C1)NCc1ccc(F)c(F)c1 (stereo unspecified),-13.7,-4.7,11.2,2.3,-5.9
Cc1cc(C)c(NC(=O)/C(=C/c2ccccc2)c2ccccc2)c(C)c1,-18.5,98.0*,-6.0,-0.2,5.4
C=CCNC(=S)/N=c1/ccccn1CCC,-5.0,.,-3.2,0.1,-5.7
CCCCC(=O)NC(c1ccc([N+](=O)[O-])cc1)c1c(O)ccc2ccccc12 (stereo unspecified),-7.8,99.5*,-15.5,-0.2,-13.9
CCOC(=O)COc1ccc(C2CC(C)=NN2c2ccccc2)cc1 (stereo unspecified),-2.3,1.4,-11.4,1.2,32.5*
Cc1ccc(-c2nn(-c3ccccc3)cc2C2SCC(=O)N2Cc2ccccc2)o1 (stereo unspecified),4.5,14.9,3.6,0.9,-12.0
Cc1ccccc1OCc1nnc(SCc2cc(=O)[nH]c3ccccc23)n1-c1ccccc1,-4.8,75.0*,-3.8,1.1,-14.5
Cc1ccc(NC(=O)CNC(c2ccccc2)c2ccccc2)c(F)c1,-6.7,71.2*,2.1,-1.0,-13.2
O=C(O)CCC(=O)Nc1ccc(Oc2ncnc3cc(Cl)ccc23)nc1,18.2,.,2.9,-1.1,-6.1
O=C(NC1CC1)C1CCN(C2CCN(C(=O)Cc3ccc4c(c3)OCO4)CC2)CC1,-8.8,-1.9,4.6,0.0,24.4
COc1ccccc1N1C(=O)C=C(Sc2nc(C)cc(C)n2)C1=O,-6.0,.,-1.6,-0.4,-10.4
CNCc1c(OCc2ccc(F)cc2)ccc2ccccc12,-14.7,62.6*,12.5,0.7,-27.4
CCC(CC)C1C(C#N)=C(N)Oc2n[nH]c(C)c21 (stereo unspecified),-7.8,98.9*,.,1.4,-16.6
C=CCNCCCOc1ccc(C(C)(C)c2ccccc2)cc1,-14.9,99.7*,-16.9,0.5,5.5
COc1cc(CNc2ccc(NC(C)=O)cc2)ccc1OCc1ccccc1C,-20.9,73.4*,-8.0,1.8,-8.2
O=C(CSc1nnc(-c2cccs2)n1-c1ccccc1)N1CCc2ccccc21,-8.3,33.0,8.6,1.4,.
COC(CN(C(=O)CCl)C(C(=O)NC1CCCCC1)c1ccccc1C)OC (stereo unspecified),2.4,67.6*,-3.8,0.1,-2.0
COc1ccc(NC(=O)c2ccc(NC(=O)CN(C)CC(=O)Nc3c(C)cccc3C)cc2)cc1,-0.1,.,-3.1,0.3,-9.0
C=CCOc1c(Br)cc(CNn2nnnc2N)cc1OC,-9.6,100.5*,28.8,-1.6,-1.2

# Screening data as filed in PubChem.
